Measurements as given in ChEMBL document CHEMBL4364248, “Discovery of 1,2,4-oxadiazole-Containing hydroxamic acid derivatives as histone deacetylase inhibitors potential application in cancer therapy” (Eur J Med Chem, 2019).

Experiments:
[1] = target: T1, Protein deacetylase HDAC6 (Homo sapiens) (UniProt Q9UBN7); experiment: Inhibition of recombinant full length HDAC6 (unknown origin) using Ac-peptide-AMC as substrate at 100 nM after 1 hr by fluorescence assay relative to control
T1 sequence (whole entry): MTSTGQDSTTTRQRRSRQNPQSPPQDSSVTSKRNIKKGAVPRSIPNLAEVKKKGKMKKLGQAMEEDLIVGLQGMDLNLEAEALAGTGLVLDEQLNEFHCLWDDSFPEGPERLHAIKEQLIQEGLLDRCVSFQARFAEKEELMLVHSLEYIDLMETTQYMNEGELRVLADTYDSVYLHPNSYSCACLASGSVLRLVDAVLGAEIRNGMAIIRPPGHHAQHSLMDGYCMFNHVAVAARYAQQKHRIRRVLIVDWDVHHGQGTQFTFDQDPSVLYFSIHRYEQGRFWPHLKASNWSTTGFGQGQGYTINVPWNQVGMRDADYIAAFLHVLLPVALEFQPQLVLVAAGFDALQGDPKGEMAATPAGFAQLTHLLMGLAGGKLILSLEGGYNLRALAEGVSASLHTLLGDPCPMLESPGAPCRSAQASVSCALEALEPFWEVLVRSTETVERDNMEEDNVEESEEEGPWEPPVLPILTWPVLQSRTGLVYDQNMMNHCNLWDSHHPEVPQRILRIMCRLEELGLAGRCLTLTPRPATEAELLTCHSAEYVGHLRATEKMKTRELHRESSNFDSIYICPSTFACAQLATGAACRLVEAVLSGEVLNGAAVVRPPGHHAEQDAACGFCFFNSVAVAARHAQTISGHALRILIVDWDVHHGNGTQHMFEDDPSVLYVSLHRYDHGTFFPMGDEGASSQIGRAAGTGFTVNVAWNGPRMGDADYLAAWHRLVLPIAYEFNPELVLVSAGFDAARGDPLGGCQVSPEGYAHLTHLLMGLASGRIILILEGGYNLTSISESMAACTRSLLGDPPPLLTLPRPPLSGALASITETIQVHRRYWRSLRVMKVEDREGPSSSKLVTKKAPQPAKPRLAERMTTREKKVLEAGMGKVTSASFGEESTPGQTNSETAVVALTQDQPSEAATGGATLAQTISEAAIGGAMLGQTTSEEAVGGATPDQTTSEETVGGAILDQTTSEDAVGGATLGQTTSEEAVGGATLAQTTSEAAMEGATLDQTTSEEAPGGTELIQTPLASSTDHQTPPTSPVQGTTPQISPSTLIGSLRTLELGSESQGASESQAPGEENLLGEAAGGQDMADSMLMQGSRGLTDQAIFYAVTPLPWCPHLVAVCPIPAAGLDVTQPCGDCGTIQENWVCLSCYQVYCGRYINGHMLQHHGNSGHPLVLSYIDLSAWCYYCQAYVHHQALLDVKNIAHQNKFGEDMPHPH
Method in brief: (§1)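 Full-length recombinant HDAC1 or HDAC6 was incubated with compound, trypsin and Ac-peptide-AMC substrate for 1 h at room temperature. Fluorescence was read at ex 355/em 460 nm. Inhibition was calculated against the DMSO vehicle control.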

Histone deacetylase 1 = Histone deacetylase 1 (Homo sapiens, UniProt Q13547); experiment: Inhibition of recombinant full length HDAC1 (unknown origin) using Ac-peptide-AMC as substrate at 100 nM after 1 hr by fluorescence assay relative to control; method in brief: as §1
Raji = experiment: Antiproliferative activity against human Raji cells after 72 hrs by MTT assay; type: functional, cell-based

Chain of Histone deacetylase 1 (Q13547 whole entry): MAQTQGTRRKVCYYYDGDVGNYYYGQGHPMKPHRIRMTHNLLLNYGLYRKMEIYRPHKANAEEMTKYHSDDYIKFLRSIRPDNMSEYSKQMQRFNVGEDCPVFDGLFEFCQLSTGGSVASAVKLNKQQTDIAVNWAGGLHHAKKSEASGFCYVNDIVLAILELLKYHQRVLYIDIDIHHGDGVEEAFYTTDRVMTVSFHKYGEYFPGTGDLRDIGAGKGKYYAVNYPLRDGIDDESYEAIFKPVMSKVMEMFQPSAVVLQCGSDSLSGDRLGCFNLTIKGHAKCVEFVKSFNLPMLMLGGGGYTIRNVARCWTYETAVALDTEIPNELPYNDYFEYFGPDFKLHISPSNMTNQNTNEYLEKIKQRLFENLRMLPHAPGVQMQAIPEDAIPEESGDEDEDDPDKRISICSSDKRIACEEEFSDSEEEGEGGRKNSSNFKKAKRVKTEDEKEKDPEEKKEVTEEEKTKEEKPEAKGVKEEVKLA

SMILES	inhibition [1]	inhibition (Histone deacetylase 1)	IC50 (Raji)
N#Cc1ccccc1CN1CCC(c2noc(COc3ccc(/C=C/C(=O)NO)cc3)n2)CC1	65%	36%	–
O=C(NO)c1ccc(OCc2nc(C3CCN(Cc4ccccc4)CC3)no2)cc1	66%	29%	–
CCCN1CCC(c2noc(COc3ccc(/C=C/C(=O)NO)cc3)n2)CC1	69%	40%	–
O=C(Cc1ccc(OCc2nc(C3CCN(Cc4ccccc4)CC3)no2)cc1)NO	35%	18%	–
CN(Cc1nc(C2CCN(Cc3ccc(C#N)cc3)CC2)no1)c1ncc(C(=O)NO)cn1	38%	68%	117 nM
CN(Cc1nc(C2CCN(Cc3ccc(F)cc3F)CC2)no1)c1ncc(C(=O)NO)cn1	66%	88%	34.3 nM
COc1ccc(CN2CCC(c3noc(COc4ccc(/C=C/C(=O)NO)cc4)n3)CC2)cc1	75%	36%	–
Cc1ccccc1CN1CCC(c2noc(COc3ccc(/C=C/C(=O)NO)cc3)n2)CC1	68%	14%	–
O=C(/C=C/c1ccc(OCc2nc(C3CCN(Cc4ccccc4Cl)CC3)no2)cc1)NO	59%	8%	–
O=C(/C=C/c1ccc(OCc2nc(C3CCN(Cc4ccccc4F)CC3)no2)cc1)NO	68%	31%	–
Cc1cccc(CN2CCC(c3noc(COc4ccc(/C=C/C(=O)NO)cc4)n3)CC2)c1	73%	25%	–
O=C(/C=C/c1ccc(OCc2nc(C3CCN(Cc4ccc(Br)cc4)CC3)no2)cc1)NO	58%	6%	–
C=CCN1CCC(c2noc(COc3ccc(CCC(=O)NO)cc3)n2)CC1	15%	4%	–
CN(Cc1nc(C2CCN(Cc3ccccc3)CC2)no1)c1ncc(/C=C/C(=O)NO)cn1	55%	65%	547 nM
Cc1ccc(CN2CCC(c3noc(COc4ccc(CCC(=O)NO)cc4)n3)CC2)cc1	28%	12%	–
O=C(/C=C/c1ccc(OCc2nc(C3CCN(Cc4ccc(F)cc4)CC3)no2)cc1)NO	75%	38%	–
O=C(/C=C/c1ccc(OCc2nc(C3CCN(Cc4ccccc4[N+](=O)[O-])CC3)no2)cc1)NO	63%	19%	–

SMILES	inhibition [1]	inhibition (Histone deacetylase 1)	IC50 (Raji)
Cc1cccc(CN2CCC(c3noc(CN(C)c4ncc(C(=O)NO)cn4)n3)CC2)c1	54%	93%	47.3 nM
C=CCN1CCC(c2noc(COc3ccc(/C=C/C(=O)NO)cc3)n2)CC1	66%	34%	–
O=C(/C=C/c1ccc(OCc2nc(C3CCN(Cc4ccc(F)c(F)c4)CC3)no2)cc1)NO	60%	17%	–
CN(Cc1nc(C2CCN(Cc3ccccc3)CC2)no1)c1ncc(C(=O)NO)cn1	63%	96%	27.6 nM
O=C(/C=C/c1ccc(OCc2nc(C3CCN(Cc4cccc(F)c4)CC3)no2)cc1)NO	73%	35%	–
CCCN1CCC(c2noc(COc3ccc(CCC(=O)NO)cc3)n2)CC1	13%	5%	–
CN(Cc1nc(C2CCN(Cc3ccc(F)cc3Cl)CC2)no1)c1ncc(C(=O)NO)cn1	49%	73%	116 nM
CN(Cc1nc(C2CCN(Cc3ccccc3Cl)CC2)no1)c1ncc(C(=O)NO)cn1	55%	93%	48.3 nM
O=C(CCc1ccc(OCc2nc(C3CCN(Cc4ccccc4)CC3)no2)cc1)NO	22%	11%	–
CN(Cc1nc(C2CCN(Cc3ccc(F)cc3)CC2)no1)c1ncc(C(=O)NO)cn1	65%	92%	22 nM
CN(Cc1nc(C2CCN(Cc3ccc(C(F)(F)F)cc3)CC2)no1)c1ncc(C(=O)NO)cn1	30%	62%	207 nM
Cc1ccc(CN2CCC(c3noc(CN(C)c4ncc(/C=C/C(=O)NO)cn4)n3)CC2)cc1	60%	61%	292 nM
O=C(/C=C/c1ccc(OCc2nc(C3CCN(Cc4ccc(F)cc4F)CC3)no2)cc1)NO	74%	35%	–
CN(Cc1nc(C2CCN(Cc3ccccc3F)CC2)no1)c1ncc(C(=O)NO)cn1	44%	84%	98.6 nM
O=C(/C=C/c1ccc(OCc2nc(C3CCN(Cc4ccccc4)CC3)no2)cc1)NO	71%	35%	–
Cc1ccc(CN2CCC(c3noc(COc4ccc(/C=C/C(=O)NO)cc4)n3)CC2)cc1	76%	32%	–
